{"data": "Results from different studies", "note": "Compare with care: the assays were run in different laboratories."}
{"Compound": "CN1CCC[C@H]1COc1cnc(Cl)c(OCc2ccc(Cl)nc2)c1", "technique": "shake flask", "matrix": "aqueous buffer", "pH": "pH 7.4", "endpoint": "logD", "result": 2.2}
{"Compound": "CC(C)C[C@@H]1NC(=O)[C@@H]2CSSC[C@@H](C(=O)NCC(N)=O)NC(=O)[C@H](Cc3ccccc3)NC(=O)CNC(=O)[C@H](CC(N)=O)NC(=O)[C@@H]3CCCN3C(=O)CNC(=O)[C@@H]3CSSC[C@H](NC(=O)[C@H](CO)NC(=O)[C@H]([C@@H](C)O)NC(=O)[C@@H]4CCCN4C(=O)[C@H](C)NC(=O)[C@H](Cc4c[nH]c5ccccc45)NC(=O)[C@H](CC(=O)O)NC(=O)CNC(=O)[C@H](CCCNC(=N)N)NC(=O)CNC(=O)[C@H](CCC(N)=O)NC(=O)[C@@H]4CCCN4C(=O)[C@@H](NC(=O)CNC(=O)c4ccc(F)cc4)CSSC[C@H](NC(=O)CNC(=O)[C@H](C)NC1=O)C(=O)N[C@@H](C(C)C)C(=O)N3)C(=O)N[C@@H](CO)C(=O)N[C@@H](CCC(N)=O)C(=O)N[C@@H](CC(=O)O)C(=O)N[C@@H](CO)C(=O)N[C@@H](CC(=O)O)C(=O)N2", "technique": "shake flask", "matrix": "PBS", "pH": "pH 7.4", "endpoint": "logD", "result": -1.68}
{"Compound": "O=c1c(O)c(NCc2ccccc2)c1=O", "technique": "shake flask", "matrix": "aqueous buffer", "time": "1 h", "pH": "pH 7.4", "endpoint": "logD", "result": -1.4}
{"Compound": "Cc1c(C(=O)NN2CCCCC2)nc(-c2ccc(Cl)cc2Cl)n1-c1ccc(OCCCC(F)(F)F)cc1", "technique": "shake flask", "matrix": "aqueous buffer", "pH": "pH 7.4", "endpoint": "logD", "result": "> 5.5"}
{"Compound": "Clc1ccc(COc2cc(OC[C@@H]3CCCN3)cnc2Cl)cn1", "technique": "shake flask", "matrix": "aqueous buffer", "pH": "pH 7.4", "endpoint": "logD", "result": 1.9}
{"Compound": "Cc1c(C(=O)NN2CCCCC2)nc(-c2ccc(Cl)cc2Cl)n1-c1ccc(OCCCF)cc1", "technique": "shake flask", "matrix": "aqueous buffer", "pH": "pH 7.4", "endpoint": "logD", "result": 5.3}
{"Compound": "COc1cc(C(=O)N2CC[C@@H](O)[C@@H](N)C2)cc2nc(-c3cc4ccccc4n3CC3CC3)n(C)c12", "technique": "HPLC", "pH": "pH 7.4", "endpoint": "chromatographic logD", "result": 3.7}
{"Compound": "C=CC1=C(C)C2=Cc3c(C=C)c(C)c4[n]3[Fe]([Cl])[n]3c(c(C)c(CCC(=O)O)c3=CC3=NC(=C4)C(C)=C3CCC(=O)O)=CC1=N2", "technique": "shake flask", "matrix": "aqueous buffer", "pH": "pH 9", "endpoint": "logD", "result": 0.463}
{"Compound": "O=C(O)CN1CCC(Oc2ccc([C@H]3CC[C@]4(CC3)OOC3(O4)C4CC5CC(C4)CC3C5)cc2)CC1 (stereo partly drawn)", "technique": "HPLC", "pH": "pH 7.4", "endpoint": "chromatographic logD", "result": "3 to 3.3"}
